Experimental data reported in ChEMBL document CHEMBL4680120, “Novel anti-Alzheimer phenol-lipoyl hybrids: Synthesis, physico-chemical characterization, and biological evaluation” (Eur J Med Chem, 2020).
Active and inactive are the calls of the source. The rule behind the calls is not given here.

Experiments:
SH-SY5Y [1] = experiment: Neuroprotective activity against amyloid beta (1 to 42)-induced toxicity in human SH-SY5Y cells assessed as increase in PSEN mRNA expression at IC50 measured after 48 hrs by SYBR green dye based RT-qPCR analysis; assay type: functional, cell-based
Outline: (§1)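 Differentiated SH-SY5Y cells in 6-well plates treated 48 h with Aβ1-42 (20 μM) with or without hybrid. mRNA of AD-related genes measured by RT-qPCR, normalized to β-actin. Expressed as fold change versus untreated cells. Triplicate experiments.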

Erythrocyte [2] = experiment: Cytoprotective activity against H2O2-induced oxidative damage in human RBC assessed as increase in cell viability measured after 72 hrs by LDH release assay; assay type: functional, cell-based
Outline: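 Heparinized whole blood cultured with phytohemagglutinin. Cells were co-incubated with 50 or 100 μM hybrid and H2O2 (25 μM). Viability was read by MTT: lymphocytes at 2×10^5 per well, MTT 4 h at 37°C, formazan dissolved in DMSO, absorbance 570 nm. LDH release was measured on 100 μL medium with a commercial kit. Results are relative to untreated control.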

SH-SY5Y [3] = experiment: Neuroprotective activity against amyloid beta (1 to 42)-induced apoptosis in human SH-SY5Y cells assessed as early apoptotic cells at IC50 measured after 48 hrs by Annexin-V/Propidium iodide staining based flow cytometry (reference value: 0.74%); assay type: functional
SH-SY5Y [4] = experiment: Neuroprotective activity against amyloid beta (1 to 42)-induced toxicity in human SH-SY5Y cells assessed as decrease in TNFalpha mRNA expression at IC50 measured after 48 hrs by SYBR green dye based RT-qPCR analysis; assay type: functional, cell-based; outline: as §1
SH-SY5Y [5] = experiment: Neuroprotective activity against amyloid beta (1 to 42)-induced apoptosis in human SH-SY5Y cells assessed as decrease in DNA fragmentation at IC50 measured after 48 hrs by Hoechst 33258 staining based fluorescence microscopic assay; assay type: functional, cell-based
Outline: (§2)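 Differentiated SH-SY5Y cells, 4×10^4 per well, exposed 48 h to Aβ1-42 (20 μM) with or without hybrid. Fixed in 4% paraformaldehyde for 30 min, stained with Hoechst 33258 for 15 min. Nuclear chromatin condensation and DNA fragmentation scored by fluorescence microscopy at ×200.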

SH-SY5Y [6] = experiment: Neuroprotective activity against amyloid beta (1 to 42)-induced toxicity in human SH-SY5Y cells assessed as decrease in MAPT mRNA expression at IC50 measured after 48 hrs by SYBR green dye based RT-qPCR analysis; assay type: functional, cell-based; outline: as §1
Erythrocyte [7] = experiment: Cytoprotective activity against H2O2-induced oxidative damage in human RBC assessed as increase in cell viability measured after 72 hrs by MTT assay; assay type: functional, cell-based
[8] = Stability in human plasma assessed as observed rate constant by HPLC analysis; assay type: ADME, cell-free
Outline: (§3)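 Compound stock added to human plasma pre-warmed to 37°C and diluted with 0.02 M phosphate buffer (pH 7.4) to 80% plasma. 100 μL samples taken over time, quenched with 200 μL cold acetonitrile, centrifuged, and supernatant analyzed by HPLC. t½ and kobs are means of three experiments.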

[9] = Stability in simulated gastric fluid at pH 1.2 assessed as relative difference measured after 30 mins in presence of pepsin by HPLC analysis; assay type: ADME; settings: isolated protein, pH 1.2, 0.5 h
Outline: (§4)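 Incubation in simulated gastric fluid (pH 1.2, pepsin) or simulated intestinal fluid (pH 6.8, pancreatin). Aliquots deproteinized with ice-cold acetonitrile, centrifuged at 4°C and 12000 rpm for 10 min, filtered, analyzed by HPLC. RD% = (Ci − Cf)/Ci × 100. Stable if RD < 5%. Means of three experiments.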

[10] = Half life in human plasma by HPLC analysis; assay type: ADME, cell-free; outline: as §3
[11] = Stability in simulated gastric fluid at pH 1.2 assessed as relative difference measured after 15 mins in presence of pepsin by HPLC analysis; assay type: ADME; settings: isolated protein, pH 1.2, 0.25 h; outline: as §4
SH-SY5Y [12] = experiment: Neuroprotective activity against amyloid beta (1 to 42)-induced apoptosis in human SH-SY5Y cells assessed as late apoptotic cells at IC50 measured after 48 hrs by Annexin-V/Propidium iodide staining based flow cytometry (reference value: 33.72%); assay type: functional
SH-SY5Y [13] = experiment: Neuroprotective activity against amyloid beta (1 to 42)-induced apoptosis in human SH-SY5Y cells assessed as decrease in DNA condensation at IC50 measured after 48 hrs by Hoechst 33258 staining based fluorescence microscopic assay; assay type: functional, cell-based; outline: as §2
SH-SY5Y [14] = experiment: Cytotoxicity against human SH-SY5Y cells assessed as reduction in cell viability at 1 to 250 mg/l measured after 48 hrs by MTT assay; assay type: cell-based; settings: dose 1-250 mg/L
Outline: (§5)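 SH-SY5Y cells grown in DMEM/F12 with 10% FBS and differentiated with retinoic acid (10 μM), seeded at 1×10^4 per well and cultured 24 h. Cells were given hybrids at 1–250 mg/L with or without Aβ1-42 (20 μM) for 48 h. MTT (5 mg/mL) added for 4 h at 37°C, DMSO solubilization, read at 570/630 nm. LDH read at 450 nm. Five independent experiments.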

SH-SY5Y [15] = experiment: Neuroprotective activity against amyloid beta (1 to 42)-induced toxicity in human SH-SY5Y cells assessed as decrease in EGFR mRNA expression at IC50 measured after 48 hrs by SYBR green dye based RT-qPCR analysis; assay type: functional, cell-based; outline: as §1
Erythrocyte [16] = experiment: Cytoprotective activity against H2O2-induced oxidative damage in human RBC assessed as restoration of antioxidant activity measured after 72 hrs by TAC assay; assay type: functional, cell-based
SH-SY5Y [17] = experiment: Neuroprotective activity against amyloid beta (1 to 42)-induced toxicity in human SH-SY5Y cells assessed as decrease in BACE1 mRNA expression at IC50 measured after 48 hrs by SYBR green dye based RT-qPCR analysis; assay type: functional, cell-based; outline: as §1
SH-SY5Y [18] = experiment: Neuroprotective activity against amyloid beta (1 to 42)-induced toxicity in human SH-SY5Y cells assessed as increase in cell viability at 1 to 250 mg/l measured after 48 hrs by LDH release assay; assay type: functional, cell-based; settings: dose 1-250 mg/L; outline: as §5
SH-SY5Y [19] = experiment: Neuroprotective activity against amyloid beta (1 to 42)-induced toxicity in human SH-SY5Y cells assessed as decrease in BDNF mRNA expression at IC50 measured after 48 hrs by SYBR green dye based RT-qPCR analysis; assay type: functional, cell-based; outline: as §1
Erythrocyte [20] = experiment: Cytoprotective activity against H2O2-induced oxidative damage in human RBC assessed as recovery of H2O2-induced cell death at 50 to 100 uM measured after 72 hrs by MTT assay relative to control; assay type: functional; settings: dose 50-100 µM
SH-SY5Y [21] = experiment: Neuroprotective activity against amyloid beta (1 to 42)-induced toxicity in human SH-SY5Y cells assessed as decrease in APH1alpha mRNA expression at IC50 measured after 48 hrs by SYBR green dye based RT-qPCR analysis; assay type: functional, cell-based; outline: as §1
SH-SY5Y [22] = experiment: Neuroprotective activity against amyloid beta (1 to 42)-induced toxicity in human SH-SY5Y cells assessed as decrease in APOE mRNA expression at IC50 measured after 48 hrs by SYBR green dye based RT-qPCR analysis; assay type: functional, cell-based; outline: as §1
SH-SY5Y [23] = experiment: Neuroprotective activity against amyloid beta (1 to 42)-induced toxicity in human SH-SY5Y cells assessed as increase in ADAM10 mRNA expression at IC50 measured after 48 hrs by SYBR green dye based RT-qPCR analysis; assay type: functional, cell-based; outline: as §1
SH-SY5Y [24] = experiment: Neuroprotective activity against amyloid beta (1 to 42)-induced toxicity in human SH-SY5Y cells assessed as decrease in […] mRNA expression at IC50 measured after 48 hrs by SYBR green dye based RT-qPCR analysis; assay type: functional, cell-based; outline: as §1

| SMILES | Activity (SH-SY5Y [1]) | Activity (Erythrocyte [2]) | Activity (SH-SY5Y [3]) [%] | Activity (SH-SY5Y [4]) | Activity (SH-SY5Y [5]) | Activity (SH-SY5Y [6]) | Activity (Erythrocyte [7]) | K [8] [h⁻¹] | fold change (FC) [9] [%] | half-life [10] [h] | fold change (FC) [11] [%] | Activity (SH-SY5Y [12]) [%] | Activity (SH-SY5Y [13]) | Activity (SH-SY5Y [14]) | Activity (SH-SY5Y [15]) | Activity (Erythrocyte [16]) | Activity (SH-SY5Y [17]) | Activity (SH-SY5Y [18]) | Activity (SH-SY5Y [19]) | Activity (Erythrocyte [20]) [%] | also measured |
| --- | --- | --- | --- | --- | --- | --- | --- | --- | --- | --- | --- | --- | --- | --- | --- | --- | --- | --- | --- | --- | --- |
| O=C(CCCCC1CCSS1)NCCCCCOC(=O)Cc1ccc(O)c(O)c1 (stereo not drawn) | Active | Dose-dependent effect | 1.86 | Active | Active | Active | Dose-dependent effect | 20.56 | 79.35 | 0.03 | 35.42 | 9.69 | Active | Non-Toxic | Active | Dose-dependent effect | Active | Active | Active | 0.5 | Activity (SH-SY5Y [21]): Active; Activity (SH-SY5Y [22]): Active; Activity (SH-SY5Y [23]): Active; Activity (SH-SY5Y [24]): Active |
| COc1cc(/C=C/C(=O)NCCCNC(=O)CCCCC2CCSS2)ccc1O (stereo not drawn) | Active | Dose-dependent effect | 1.19 | Active | Active | Active | Dose-dependent effect | 0.01 | 0.43 | 72.4 | 0.36 | 9.97 | Active | Non-Toxic | Active | Dose-dependent effect | Active | Active | Active | 0.5 | Activity (SH-SY5Y [21]): Active; Activity (SH-SY5Y [22]): Active; Activity (SH-SY5Y [23]): Active; Activity (SH-SY5Y [24]): Active |
